The list is not random: actives were taken first. Their share in the collection is about 4.2%.
GalR3 antagonist = GalR3 antagonists in HEK293 cells, primary screen, cell-based, fluorescence readout | Galanin receptor type 3 (Homo sapiens), O60755 | inhibition, % at 3 µM | 360,000 tested, 0.44% active | HEK293 GalR3-CNG cAMP membrane potential fluorescence; galR3 body fused to GalR1 C-terminus;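 active = inhibition above the screen-wide average plus 3 SD, cut at about 13% in these data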;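 also: forskolin and galanin both at EC90 stimulate the cells; cAMP rise reported by CNG channel membrane potential dye signal; 0% = forskolin plus galanin with DMSO and 100% = forskolin alone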
Target sequence (O60755 1-299 limits assumed): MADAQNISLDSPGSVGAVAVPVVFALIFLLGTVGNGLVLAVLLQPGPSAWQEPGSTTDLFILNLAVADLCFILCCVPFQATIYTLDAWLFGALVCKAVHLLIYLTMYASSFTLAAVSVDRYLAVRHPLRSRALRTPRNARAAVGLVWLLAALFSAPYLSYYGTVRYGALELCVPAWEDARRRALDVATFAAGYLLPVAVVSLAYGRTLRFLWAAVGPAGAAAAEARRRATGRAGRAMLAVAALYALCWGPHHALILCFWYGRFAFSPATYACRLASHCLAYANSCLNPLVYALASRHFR
TAAR1 agonist = human TAAR1 agonists, primary screen, Fluo-8 calcium fluorescence, CHO RD-HGA16 cells; activation, % at 3 µM; Trace amine-associated receptor 1 (Homo sapiens), Q96RJ0; 360,000 tested, 0.99% active; vehicle wells 0%, saturating PEA agonist 100%;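 active = activation above the mean activation of all test compounds in the run plus 3 SD, cut at about 38% in these data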
Target sequence (Q96RJ0 whole entry, looked up): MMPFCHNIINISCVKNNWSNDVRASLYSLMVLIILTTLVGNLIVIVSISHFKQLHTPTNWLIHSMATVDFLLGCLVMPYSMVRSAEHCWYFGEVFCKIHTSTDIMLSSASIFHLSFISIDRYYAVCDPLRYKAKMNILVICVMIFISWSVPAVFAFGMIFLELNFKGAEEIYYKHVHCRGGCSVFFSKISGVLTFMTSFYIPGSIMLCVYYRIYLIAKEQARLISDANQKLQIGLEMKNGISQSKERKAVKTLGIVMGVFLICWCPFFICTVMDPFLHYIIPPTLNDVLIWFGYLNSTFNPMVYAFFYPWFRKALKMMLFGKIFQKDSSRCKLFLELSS
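Assay system – CHO-derived RD-HGA16 cells with stable Gα16 and human TAAR1 · Compound dosing – one-point dosing at 3 µM (nominal) · Incubation – 17-24 h seeding, 75 min 37 °C dye, 30 min RT · Measured by – kinetic Fluo-8 calcium fluorescence · Control set – DMSO vehicle as 0%, PEA at EC100 as 100% · Repeats – single well for each compound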
OX1R antag-1 = OX1R (HCRTR1) antagonists, primary screen, fluorescence, CHO/OX1R cells, Fluo-8 calcium, orexin A. 330,000 tested, 0.43% active. Fluo-8 calcium fluorescence. inhibition, % at 5 µM. AID 434989, 2010. Orexin/Hypocretin receptor type 1 (Homo sapiens), O43613;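 active = inhibition above its plate's threshold, mean inhibition of all tested compounds on the plate plus 3 SD, cut at about 37% in these data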;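 also: 0% = orexin A challenge wells and 100% = SB-334867-A antagonist wells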
TAAR1 antag = human TAAR1 antagonists, primary screen, Fluo-8 calcium fluorescence, CHO RD-HGA16 cells; Trace amine-associated receptor 1 (Homo sapiens), Q96RJ0; antagonist; inhibition, % at 3 µM; 360,000 tested, 1.5% active; AID 624466, 2012;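 active = inhibition above a per-plate cutoff, the mean inhibition of test compounds on that plate plus 3 SD, cut at about 49% in these data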;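 also: 0% = DMSO plus EC80 beta-PEA response and 100% = DMSO alone without agonist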
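Test system: hTAAR1-expressing CHO RD-HGA16 cells, Gα16-coupled; Probe or stimulus: EC80 β-phenethylamine stimulus; Compound dosing: single nominal final test compound concentration of 3 µM; Timing: 140 s kinetic read after compound, 140 s after agonist; Signal: Fluo-8 calcium-sensitive fluorescence; Measure: % inhibition of agonist calcium response; Controls: DMSO and EC80 PEA controls.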
CHO parental Ca = ATP-evoked calcium signal inhibitors, parental CHO, primary screen, counter-screen for OX1R antagonist project, cell-based, fluorescence, Fluo-8 calcium dye. parental CHO-K1, ATP-induced calcium, Fluo-8 fluorescence. inhibition, % at 5.6 µM. 330,000 tested, 0.63% active. AID 463079, 2010;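 active = inhibition above that plate's mean sample inhibition plus 3 SD, cut at about 26% in these data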;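 also: 0% = ATP-challenged DMSO wells and 100% = DMSO wells without ATP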
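Measured by: calcium-sensitive Fluo-8 fluorescence / Test system: CHO parental line / Controls: ATP-challenged DMSO wells low, unchallenged DMSO wells high / Measure: % inhibition / Compound: single nominal dose of 5.6 µM per compound / Replicates: single well per compound, no replicates / Reagent: ATP as calcium-mobilizing challenge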
OX1R antag-2 = antagonists of human orexin 1 receptor (OX1R); Orexin/Hypocretin receptor type 1 (Homo sapiens), O43613; OX1R-expressing cells, FRET antagonist read-out; inhibition, % at 6.6 µM; 330,000 tested, 1.8% active; in the data active = inhibition mostly above about 38%, no sharp cut-off; inactive = mostly below about 40%;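 also: 0% = agonist challenge alone and 100% = reference antagonist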
OX1R Ca confirm = OX1R (HCRTR1) antagonists, confirmation, fluorescence, CHO/OX1R cells, Fluo-8 calcium, orexin A. shares compounds with OX1R antag-1. orexin A calcium Fluo-8 fluorescence. inhibition, % at 5 µM. 1,100 tested, 38% active; in the data active = inhibition above about 29%;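 also: 0% = agonist challenge alone and 100% = reference antagonist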
CHO Ca counter = ATP-evoked calcium inhibition in parental CHO, counter-screen for OX1R antagonist project, cell-based, fluorescence, CHO-K1, triplicate. shares compounds with OX1R antag-1. ATP-induced calcium, Fluo-8 fluorescence. inhibition, % at 5.6 µM. 1,100 tested, 9.3% active. AID 492965, 2010;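 active = inhibition above a per-plate limit, the mean inhibition of that plate's test compounds plus 3 SD, cut at about 25% in these data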;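 also: 0% = ATP challenge with DMSO and 100% = DMSO without ATP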
OX1R HTRF conf = OX1R (HCRTR1) antagonists, confirmation, cell-based, HTRF; shares compounds with OX1R antag-2; OX1R-expressing cells, HTRF antagonist assay; inhibition, % at 6.6 µM; 1,800 tested, 49% active; in the data active = inhibition above about 55%;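 also: CHO cells expressing OX1R stimulated with orexin A at about EC80; 0% = agonist challenge alone and 100% = reference antagonist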
CHO-K1 HTRF cnt = signal inhibition in parental CHO-K1 cells, counter-screen for OX1R antagonist project, cell-based, HTRF. shares compounds with OX1R antag-2. HTRF counterscreen. inhibition, % at 6.6 µM. 1,800 tested, 48% active. AID 493232, 2011; in the data active = inhibition above about 17%;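 also: 0% = agonist challenge with vehicle and 100% = vehicle alone without agonist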
An asterisk follows results filed as active; . = no result given.

SMILES	GalR3 antagonist	TAAR1 agonist	OX1R antag-1	TAAR1 antag	CHO parental Ca	OX1R antag-2	OX1R Ca confirm	CHO Ca counter	OX1R HTRF conf	CHO-K1 HTRF cnt
Cc1cccc(N(CC(=O)NC2CCCC2)C(=O)CCC(=O)Nc2nc(C)cs2)c1	-8	10	-24	-4	-11	18	.	.	.	.
CCN(CC)c1ccc(NC(=O)CCS(=O)(=O)c2cccc3nsnc23)c(C)c1	-1	0	-29	1	-24	45	.	.	.	.
Cc1cc(C)cc(N(C(=O)c2ccccn2)C(C(=O)NC2CCCCC2)c2cccs2)c1 (configuration not stated)	2	-3	48*	-21	-23	64*	6	-17	67*	0
O=C(c1cccc(N2CCNC2=O)c1)N1CCCC(Nc2cccc(F)c2)C1 (configuration not stated)	-3	1	33	-13	-9	98*	68*	-4	71*	-31
O=C(Nc1cc(Sc2ccccn2)cc([N+](=O)[O-])c1)c1ccc(Cl)cc1	2	15	40	14	20	94*	-21	12	34	-2
CSc1nc2ccc3nc(NC(=O)c4cccs4)sc3c2s1	1	8	56*	9	-13	81*	85*	-9	95*	9
Cc1ccc(Nc2nc(Cl)nc(N(C)C#N)n2)cc1	5	25	-35	-23	-28	25	.	.	.	.
COc1ccc(/C=C/c2nc(-c3ccccc3O)n[nH]2)cc1OC	-3	6	72*	-6	-21	103*	67*	1	92*	14
CCOC(=O)c1ccc(NC(=O)c2nc[nH]c2C(=O)NCCCCNC(=O)c2[nH]cnc2C(=O)Nc2ccc(C(=O)OCC)cc2)cc1	-9	5	-5	31	-9	-4	.	.	.	.
Cc1ccc2c(c1)Cc1nc3ccccc3nc1-2	-5	5	40	9	-13	87*	33*	12	90*	8
COc1ccc(CCNC(=O)Cc2cc(=O)[nH]c(=O)[nH]2)cc1OC	.	0	-11	12	0	6	.	.	.	.
COC(=O)[C@H](CC(C)C)NS(=O)(=O)N(Cc1ccccc1)[C@@H](CC(C)C)C(=O)OC	-5	6	49	20	-27	48*	14	-12	54	5
CCN(CC)CCN1C(=O)C(O)=C(C(C)=O)C1c1ccccc1[N+](=O)[O-] (configuration not stated)	-1	2	1	-27	-5	6	.	.	.	.
O=C(NCCc1ccccc1)C1CCC(CNS(=O)(=O)c2ccccc2)CC1 (configuration not stated)	-10	28	-14	5	5	4	.	.	.	.
CCN(CC)C(=O)Cn1ncc2c1-c1ccccc1OC2	.	2	-13	-14	-6	9	.	.	.	.
CN(Cc1c(C(=O)N/N=C/c2ccc(O)cc2)nnn1-c1nonc1N)c1ccccc1	-4	11	80*	42	12	95*	37*	8	79*	5
CC(C)C(=O)Nc1ccc(NC(=S)NC(=O)c2cc3ccccc3o2)cc1	-3	5	-12	23	-4	9	.	.	.	.
COc1ccc(/C=N/NC(=O)c2nnn(-c3nonc3N)c2CN(C)c2ccccc2)cc1	0	12	44*	-8	-5	50*	31*	3	83*	2
Cc1cc(NC(=O)CSc2nc(-c3cccs3)nc3ccccc23)no1	-2	-1	45*	12	0	62*	16	-16	82*	-5
COC(=O)c1c(C)[nH]c(C(=O)COC(=O)CCNS(=O)(=O)c2cccc(C(F)(F)F)c2)c1C	-8	21	39	16	9	0	-6	-13	.	.
Cc1ccc(-c2ccc(/C=N\NC(=O)C3C(=O)NCC3c3ccccc3)o2)cc1Cl (configuration not stated)	-1	13	29	5	-5	69*	48*	5	61*	11
COc1ccc(-c2cc3nc(-c4ccccc4)cc(N4CCC5(CC4)OCCO5)n3n2)cc1	-8	6	67*	26	-9	50*	31*	-9	68*	11
O=c1[nH]c2cc3ccccc3cc2nc1C(F)(F)F	-4	1	-2	-11	-1	9	.	.	.	.
NS(=O)(=O)c1cccc(NC(=O)Nc2ccc(Cl)cc2)c1	-5	27	30	14	27	32	23	20	.	.

Bioassay records deposited in PubChem BioAssay by The Scripps Research Institute Molecular Screening Center.
